What was measured:
[1] = tested on: HepG2; experiment: Growth inhibition of human HepG2 cells at 40 ug/ml after 72 hrs by MTT assay; type: functional; conditions: HepG2, 72 h, read-out: GI
In short: (§1)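 Single-concentration screen at 40 µg/mL, reported as % cell growth inhibition. Cells were seeded at 2 × 10⁴ per well, grown to subconfluence, then treated for 72 h at 37 °C in humidified 5% CO₂. MTT was added for 4 h, formazan was dissolved in DMSO, and absorbance was read at 570 nm. Triplicate wells, three independent experiments; 5-FU served as positive control.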

[2] = tested on: SGC-7901; experiment: Growth inhibition of human SGC7901 cells at 40 ug/ml after 72 hrs by MTT assay; type: functional; conditions: SGC-7901, 72 h, read-out: GI; in short: as §1
[3] = tested on: BGC-823; experiment: Growth inhibition of human BGC823 cells at 40 ug/ml after 72 hrs by MTT assay; type: functional; conditions: BGC-823, 72 h, read-out: GI; in short: as §1
[4] = tested on: NCI-H460; experiment: Growth inhibition of human NCI-H460 cells at 40 ug/ml after 72 hrs by MTT assay; type: functional; conditions: NCI-H460, 72 h, read-out: GI; in short: as §1
[5] = tested on: MCF7; experiment: Growth inhibition of human MCF7 cells at 40 ug/ml after 72 hrs by MTT assay; type: functional; conditions: MCF7, 72 h, read-out: GI; in short: as §1
[6] = tested on: HepG2; experiment: Cytotoxicity against human HepG2 cells after 72 hrs by MTT assay; type: functional, cell-based; conditions: for IC50: HepG2, 72 h
In short: (§2)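 MTT assay. Cells were seeded at 2 × 10⁴ per well, grown to subconfluence, then exposed to serial dilutions of compound in test medium for 72 h at 37 °C in humidified 5% CO₂. MTT was added for 4 h, formazan was dissolved in DMSO, and absorbance was read at 570 nm. IC50 values were derived from dose-response. Triplicate wells, three independent experiments; 5-FU served as positive control.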

[7] = tested on: SGC-7901; experiment: Cytotoxicity against human SGC7901 cells after 72 hrs by MTT assay; type: functional, cell-based; conditions: SGC-7901, 72 h; in short: as §2
[8] = tested on: BGC-823; experiment: Cytotoxicity against human BGC823 cells after 72 hrs by MTT assay; type: functional, cell-based; conditions: for IC50: BGC-823, 72 h; in short: as §2
[9] = tested on: NCI-H460; experiment: Cytotoxicity against human NCI-H460 cells after 72 hrs by MTT assay; type: functional, cell-based; conditions: NCI-H460, 72 h; in short: as §2
[10] = tested on: MCF7; experiment: Cytotoxicity against human MCF7 cells after 72 hrs by MTT assay; type: functional, cell-based; conditions: MCF7, 72 h; in short: as §2

Row | Structure (SMILES) | inhibition of growth at 40 µg/mL [1] | inhibition of growth at 40 µg/mL [2] | inhibition of growth at 40 µg/mL [3] | inhibition of growth at 40 µg/mL [4] | inhibition of growth at 40 µg/mL [5] | IC50 [6] | IC50 [7] | IC50 [8] | IC50 [9] | IC50 [10] | Activity [6] | Activity [8]
1 | CNC(=O)c1cc(Cl)cc(C)c1NC(=O)C1CC(c2ccc(F)cc2)=NO1 (centres undefined) | 26.7% | 12.8% | 14.6% | 42.9% | 40.8% | > 100 µM | > 100 µM | > 100 µM | 50.3 µM | > 100 µM |  | 
2 | CCCNC(=O)c1cc(Cl)cc(C)c1NC(=O)C1CC(c2cc(OC)c(OC)c(OC)c2)=NO1 (centres undefined) | 21.1% | 15.4% | 28% | 9.5% | 29.1% | > 100 µM | > 100 µM | > 100 µM | > 100 µM | > 100 µM |  | 
3 | Cc1cc(Cl)cc2c(=O)oc(C3CC(c4ccc(F)cc4)=NO3)nc12 (centres undefined) | 38.9% | 42.7% | 72.1% | 64.6% | 54.7% | 53.4 µM | 53.4 µM | 34.9 µM | 35.8 µM | 51.9 µM |  | 
4 | CNC(=O)c1cc(Cl)cc(C)c1NC(=O)C1CC(c2cc(OC)c(OC)c(OC)c2)=NO1 (centres undefined) | 30.6% | 27.3% | 34.1% | 5.5% | 26.1% | 67.6 µM | 65.5 µM | 54.1 µM | > 100 µM | > 100 µM |  | 
5 | CC(C)NC(=O)c1ccccc1NC(=O)C1CC(c2ccc(Cl)cc2)=NO1 (centres undefined) | 5.5% | 13.6% | 14.6% | 0% | 0% |  |  |  |  |  |  | 
6 | COc1cc(C2=NOC(c3nc4c(C)cc(Cl)cc4c(=O)o3)C2)cc(OC)c1OC (centres undefined) | 16.5% | 0% | 0% | 0% | 12.4% | > 100 µM | > 100 µM | > 100 µM | > 100 µM | > 100 µM |  | 
7 | CCCNC(=O)c1cc(Cl)cc(C)c1NC(=O)C1CC(c2ccc(F)cc2)=NO1 (centres undefined) | 29.1% | 30.5% | 23.5% | 20% | 33% | > 100 µM | > 100 µM | > 100 µM | > 100 µM | > 100 µM |  | 
8 | CCN(CC)C(=O)c1cc(Cl)cc(C)c1NC(=O)C1CC(c2ccc(F)cc2)=NO1 (centres undefined) | 18.2% | 15.8% | 36.4% | 10% | 14.4% | > 100 µM | > 100 µM | > 100 µM | > 100 µM | > 100 µM |  | 
9 | Cc1cc(Cl)cc2c(=O)oc(C3CC(c4ccc(Cl)cc4)=NO3)nc12 (centres undefined) | 52.4% | 35.6% | 31.5% | 58.1% | 37.7% | 43.6 µM | 68.8 µM | 54.4 µM | 41.9 µM | 68.7 µM |  | 
10 | Cc1cc(Cl)cc(C(=O)NC(C)C)c1NC(=O)C1CC(c2ccc(F)cc2)=NO1 (centres undefined) | 13.6% | 17.2% | 0% | 0% | 4.8% |  |  |  |  |  |  | 
11 | CCN(CC)C(=O)c1cc(Cl)cc(C)c1NC(=O)C1CC(c2cc(OC)c(OC)c(OC)c2)=NO1 (centres undefined) | 28.6% | 28.3% | 27.8% | 0% | 23.5% |  |  |  |  |  |  | 
12 | COc1cc(C2=NOC(C(=O)Nc3c(C)cc(Cl)cc3C(=O)NC(C)C)C2)cc(OC)c1OC (centres undefined) | 12.9% | 0% | 11.7% | 0.5% | 9.1% |  |  |  |  |  |  | 
13 | CC(C)NC(=O)c1ccccc1NC(=O)C1CC(c2ccc(F)cc2)=NO1 (centres undefined) | 0% | 10.3% | 21.5% | 0% | 0% |  |  |  |  |  |  | 
14 | Cc1cc(Cl)cc(C(=O)Nc2ccccc2)c1NC(=O)C1CC(c2ccc(F)cc2)=NO1 (centres undefined) | 5.1% | 11.6% | 26.4% | 0% | 17% |  |  |  |  |  |  | 
15 | CCN(CC)C(=O)c1cc(Cl)cc(C)c1NC(=O)C1CC(c2ccc(Cl)cc2)=NO1 (centres undefined) | 59.2% | 76.3% | 59.6% | 63.5% | 62.1% | 37.7 µM | 37.4 µM | 36.5 µM | 37.5 µM | 34.5 µM | Dose-dependent effect | Dose-dependent effect
16 | CNC(=O)c1ccccc1NC(=O)C1CC(c2cc(OC)c(OC)c(OC)c2)=NO1 (centres undefined) | 31.4% | 12% | 20.8% | 0% | 9.1% |  |  |  |  |  |  | 
17 | Cc1cc(Cl)cc(C(=O)NC2CCCCC2)c1NC(=O)C1CC(c2ccc(Cl)cc2)=NO1 (centres undefined) | 15.6% | 3.1% | 18.3% | 15.1% | 9.6% |  |  |  |  |  |  | 
18 | CNC(=O)c1ccccc1NC(=O)C1CC(c2ccc(F)cc2)=NO1 (centres undefined) | 9.1% | 0% | 21.4% | 0% | 0% |  |  |  |  |  |  | 
19 | CCCNC(=O)c1cc(Cl)cc(C)c1NC(=O)C1CC(c2ccc(Cl)cc2)=NO1 (centres undefined) | 16.7% | 14.7% | 24.5% | 13.6% | 22.2% |  |  |  |  |  |  | 
20 | CNC(=O)c1ccccc1NC(=O)C1CC(c2ccc(Cl)cc2)=NO1 (centres undefined) | 50.6% | 7.8% | 13.3% | 5.7% | 16.5% |  |  |  |  |  |  | 
21 | COc1cc(C2=NOC(C(=O)Nc3c(C)cc(Cl)cc3C(=O)NC3CCCCC3)C2)cc(OC)c1OC (centres undefined) | 64% | 60.2% | 69.7% | 74% | 62.7% | 34.8 µM | 36.8 µM | 23.3 µM | 24.7 µM | 22.4 µM | Dose-dependent effect | Dose-dependent effect
22 | CNC(=O)c1cc(Cl)cc(C)c1NC(=O)C1CC(c2ccc(Cl)cc2)=NO1 (centres undefined) | 18.7% | 24.6% | 13.2% | 0% | 22.6% | > 100 µM | > 100 µM | > 100 µM | > 100 µM | > 100 µM |  | 
23 | O=c1[nH]cc(F)c(=O)[nH]1 [FLUOROURACIL] | 81.3% | 80.8% | 85.7% | 89.7% | 80.4% | 4.8 µM | 6.3 µM | 4.5 µM | 2.4 µM | 12.5 µM |  | 
24 | Cc1cc(Cl)cc(C(=O)NC2CCCCC2)c1NC(=O)C1CC(c2ccc(F)cc2)=NO1 (centres undefined) | 10% | 15.6% | 34.3% | 33.3% | 24.8% |  |  |  |  |  |  | 
25 | Cc1cc(Cl)cc(C(=O)NC(C)C)c1NC(=O)C1CC(c2ccc(Cl)cc2)=NO1 (centres undefined) | 12.3% | 24.2% | 38.7% | 10.3% | 3.9% |  |  |  |  |  |  | 
26 | COc1cc(C2=NOC(C(=O)Nc3ccccc3C(=O)NC(C)C)C2)cc(OC)c1OC (centres undefined) | 11.7% | 0% | 0% | 0% | 0% |  |  |  |  |  |  | 

Reference: ChEMBL document CHEMBL2040844, “Anthranilic acid-based diamides derivatives incorporating aryl-isoxazoline pharmacophore as potential anticancer agents: design, synthesis and biological evaluation” (Eur J Med Chem, 2012)
